The values that follow come from ChEMBL document CHEMBL1687708, “Efficacy of oritavancin in a murine model of Bacillus anthracis spore inhalation anthrax” (Antimicrob Agents Chemother, 2008).

For experiment [1], the system named is Bacillus cereus. Briefly: Antimicrobial activity against Bacillus cereus ATCC 4342 selected after 20 daily cycles of drug selection followed by 5 days of nonselective growth by broth microdilution method. The following applies: ATCC 4342, 120 h. In kind it is functional. The method, boiled down:
(§1)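 B. cereus ATCC 4342 went through stepwise selection for 20 cycles in cation-adjusted Mueller-Hinton broth with doubling drug dilutions. Each cycle was seeded from the previous day's 0.5× MIC wells, in two independent rounds per drug. Selectants showing a fourfold or greater MIC rise were passaged 5 days without drug. Their MICs were then read alongside the parent strain. Oritavancin assays carried 0.002% polysorbate 80 throughout.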

Experiment [2] has as its system Bacillus cereus. The experiment is described as follows: Ratio of MIC for Bacillus cereus ATCC 4342 selected after 20 daily cycles of drug selection followed by 5 days of nonselective growth to MIC for Bacillus cereus ATCC 4342. In kind it is functional. The method in brief: as §1
Experiment [3] deals with Bacillus cereus. Briefly: Antimicrobial activity against Bacillus cereus ATCC 4342 by broth microdilution method. Type of experiment: functional. The method, boiled down:
as §1
For orientation: In broth dilution the organism is exposed to a series of concentrations in liquid medium.

In experiment [4] the test system is Bacillus anthracis. The experiment is described as follows: animal or person. To be noted: in Mus musculus, ip.
Experiment [5] relates to Bacillus anthracis. Briefly: Antimicrobial activity against Bacillus anthracis infected mouse spore inhalation anthrax model assessed as bacterial load per gram of lung tissue at 30 mg/kg, ip every 12 hrs for 14 days treated 24 hrs postinfection. In kind it is functional. The following applies: route intraperitoneal.
The subject of experiment [6] is Bacillus anthracis. The experiment is described as follows: animal or person. To be noted: in Mus musculus, iv.
For experiment [7], the system named is Bacillus anthracis. Briefly: animal or person. To be noted: in Mus musculus, ip. The source holds these as a separate data set.
For experiment [8], the system named is Bacillus anthracis. The experiment is described as follows: Antimicrobial activity against Bacillus anthracis infected mouse spore inhalation anthrax model assessed as bacterial load per gram of lung tissue at 30 mg/kg, ip every 12 hrs for 14 days treated 36 hrs postinfection. In kind it is functional. The following applies: route intraperitoneal.
The subject of experiment [9] is Bacillus anthracis. Briefly: animal or person. To be noted: in Mus musculus, ip. The source holds these as a separate data set.
Experiment [10] relates to Bacillus anthracis. The experiment is described as follows: Antimicrobial activity against Bacillus anthracis infected mouse spore inhalation anthrax model assessed as bacterial load per gram of lung tissue at 30 mg/kg, ip every 12 hrs for 14 days treated 48 hrs postinfection. Type of experiment: functional. To be noted: route intraperitoneal.
The test system of experiment [11] is Bacillus anthracis. The experiment is described as follows: animal or person. The following applies: in Mus musculus, ip. The source holds these as a separate data set.

SMILES strings stand for the structures. Values after ≈ are worked out from the molar mass of the structure shown.

As a reminder, the MIC is the lowest concentration that inhibits growth of the organism. Higher therefore signals a need for much substance. For the compound `CO[C@H]1/C=C/O[C@@]2(C)Oc3c(C)c(O)c4c(O)c(c(/C=N/N5CCN(C)CC5)c(O)c4c3C2=O)NC(=O)/C(C)=C\C=C\[C@H](C)[C@H](O)[C@@H](C)[C@@H](O)[C@@H](C)[C@H](OC(C)=O)[C@@H]1C` [RIFAMPIN], the MIC with Bacillus cereus [1] was 0.25 µg/mL (≈ 0.304 µM); in the experiment with Bacillus cereus [3], 0.03 µg/mL (≈ 0.0365 µM). In addition, the Ratio in the experiment on Bacillus cereus [2] was found to be 8.
As for `O=C(O)c1cn(C2CC2)c2cc(N3CCNCC3)c(F)cc2c1=O` [CIPROFLOXACIN], the survival at 30 mg/kg with Bacillus anthracis [4] was 0%; in the experiment with Bacillus anthracis [6] it was 0%; in the experiment with Bacillus anthracis [7] it was 70%; in the experiment with Bacillus anthracis [9], 90%; in the experiment on Bacillus anthracis [11], 80%. The MIC against Bacillus cereus [1] was 0.5 µg/mL (≈ 1.51 µM); in the experiment with Bacillus cereus [3] it was 0.12 µg/mL (≈ 0.362 µM). Moreover, the log10cfu in the experiment on Bacillus anthracis [5] stood at 1090; in the experiment on Bacillus anthracis [8], 2880; in the experiment on Bacillus anthracis [10], 3080. For the same compound, the Ratio in the experiment with Bacillus cereus [2] was determined as 4.
